pIC50: −log10 of the molar value.
Legend:
[1] = Fraction unbound in human plasma by LC/MS-MS analysis; assay type: ADME, cell-free
Summary of the method: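 Equilibrium dialysis: 10 µM compound was spiked into human plasma against phosphate buffer and rotated at 37 °C for 16 h. Plasma and buffer concentrations were quantified by LC/MS–MS with a C18 column and ESI MRM detection.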

[2] = target: Voltage-gated inwardly rectifying potassium channel KCNH2 (Homo sapiens, UniProt Q12809); test: Inhibition of human ERG by cell-based patch clamp method
[3] = system: Pseudomonas aeruginosa; test: Antimicrobial activity against Pseudomonas aeruginosa PAO1 in neutropenic mouse thigh infection model assessed as log reduction in CFU at 200 mg/kg/day, ip bid q12 regime starting 2 hrs after infection measured 24 hrs post start of treatment relative to control; assay type: functional; conditions: route intraperitoneal
Summary of the method: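 CD-1 mice made neutropenic with intraperitoneal cyclophosphamide 4 days (150 mg/kg) and 1 day (100 mg/kg) before thigh infection with P. aeruginosa PAO1, target inoculum 5 × 10⁵ CFU. Groups of five dosed ip in 5% dextrose with lactic acid pH 5.0. Vehicle-only group included. Thighs removed 24 h after treatment start, weighed, homogenized and plated on tryptic soy agar, 37 °C overnight. Log CFU/g reduction is relative to starting inoculum.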

[4] = AUC(infinity) in neutropenic mouse at 100 mg/kg/day, ip bid of total 12 doses; assay type: ADME, organism-based; parameters: dose 100 mg/kg/day, time infinity, route intraperitoneal; conditions: plasma
Summary of the method: (§1)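 CD-1 mice were made neutropenic with ip cyclophosphamide, 150 mg/kg at day −4 and 100 mg/kg at day −1, then infected in the thigh with P. aeruginosa PAO1. Dosing was ip, bid q12 from 2 h post-infection, in 5% dextrose with lactic acid pH 5.0. Groups of three mice were killed at timed intervals and cardiac-puncture plasma was analysed by LC–MS/MS.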

[5] = AUC(infinity) in neutropenic mouse at 200 mg/kg/day, ip bid of total 12 doses; assay type: ADME, organism-based; parameters: dose 200 mg/kg/day, time infinity, route intraperitoneal; conditions: plasma; summary of the method: as §1
[6] = Ratio of fAUC to MIC in Pseudomonas aeruginosa PAO1 in neutropenic mouse thigh infection model at 200 mg/kg/day, ip bid q12h starting 2 h post infection; conditions: route intraperitoneal
[7] = Ratio of fAUC to MIC in Pseudomonas aeruginosa PAO1 in neutropenic mouse thigh infection model at 100 mg/kg/day, ip bid of total 12 doses starting 2 h post infection; conditions: route intraperitoneal

Chain of Voltage-gated inwardly rectifying potassium channel KCNH2 (Q12809 whole entry): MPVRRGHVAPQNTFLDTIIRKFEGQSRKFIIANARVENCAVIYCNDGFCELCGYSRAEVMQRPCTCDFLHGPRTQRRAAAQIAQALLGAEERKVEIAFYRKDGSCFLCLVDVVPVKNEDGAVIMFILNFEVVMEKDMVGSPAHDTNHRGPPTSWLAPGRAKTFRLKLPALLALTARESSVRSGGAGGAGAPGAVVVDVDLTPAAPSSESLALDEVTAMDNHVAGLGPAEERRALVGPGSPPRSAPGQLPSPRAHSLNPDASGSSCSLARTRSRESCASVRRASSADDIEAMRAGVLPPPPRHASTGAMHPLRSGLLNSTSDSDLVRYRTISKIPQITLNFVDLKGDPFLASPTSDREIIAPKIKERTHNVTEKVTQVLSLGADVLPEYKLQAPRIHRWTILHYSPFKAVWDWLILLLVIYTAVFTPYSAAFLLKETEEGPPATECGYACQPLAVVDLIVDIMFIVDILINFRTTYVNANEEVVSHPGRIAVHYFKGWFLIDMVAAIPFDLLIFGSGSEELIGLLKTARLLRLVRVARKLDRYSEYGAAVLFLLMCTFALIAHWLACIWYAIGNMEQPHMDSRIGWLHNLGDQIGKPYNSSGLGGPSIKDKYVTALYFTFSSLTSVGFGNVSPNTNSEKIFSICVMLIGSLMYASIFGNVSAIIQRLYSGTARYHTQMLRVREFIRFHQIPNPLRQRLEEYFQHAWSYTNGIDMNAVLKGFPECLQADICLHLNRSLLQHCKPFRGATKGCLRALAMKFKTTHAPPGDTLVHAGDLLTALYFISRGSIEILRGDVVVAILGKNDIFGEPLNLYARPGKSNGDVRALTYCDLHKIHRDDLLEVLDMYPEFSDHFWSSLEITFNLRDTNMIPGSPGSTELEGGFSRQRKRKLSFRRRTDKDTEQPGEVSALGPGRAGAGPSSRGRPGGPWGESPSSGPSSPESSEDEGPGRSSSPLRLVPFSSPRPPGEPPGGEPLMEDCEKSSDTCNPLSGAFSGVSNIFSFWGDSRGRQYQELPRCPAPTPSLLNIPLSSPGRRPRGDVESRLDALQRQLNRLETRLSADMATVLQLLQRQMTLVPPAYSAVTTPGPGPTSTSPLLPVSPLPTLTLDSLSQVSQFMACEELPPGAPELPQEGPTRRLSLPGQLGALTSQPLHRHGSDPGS

N[C@@H](Cn1c(=O)cnc2ccc(F)cc21)[C@H]1CC[C@H](NCc2ncc3c(n2)NC(=O)CO3)CC1
fraction unbound [1]: 0.73
pIC50 [2]: < 3.48
FC [3]: 2.5
AUC(0-inf) [4]: 14800 ng·h/mL
AUC(0-inf) [5]: 29900 ng·h/mL
fAUC/MIC [6]: 23
fAUC/MIC [7]: 12

Reference: ChEMBL document CHEMBL3352316, “Optimization of physicochemical properties and safety profile of novel bacterial topoisomerase type II inhibitors (NBTIs) with activity against Pseudomonas aeruginosa” (Bioorg Med Chem, 2014)
